Data on three compounds can be found in article PMC8603004 (EFSA Journal, 2021).

The nature of data set [1]: First in vivo toxicokinetic study. Details: species or system male Wistar rats. Conditions: after 500 mg/kg bw 14C‐3‐NOP. The method in brief:
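Male Wistar rats received a single oral dose of 500 mg/kg bw 14C-labelled test compound under OECD TG 417 and were killed 48 h post-dose. Total radioactivity was measured in plasma, excreta and selected organs and tissues. Tissue levels were expressed as μg test-compound-eq/g and recovery as % of applied dose.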

Data set [2] can be described thus: Second in vivo toxicokinetic study, metabolic profile in gut and plasma. Conditions: urine 0 to 2 h of one animal, after 500 mg/kg bw 14C‐3‐NOP. More on the design: species or system male Wistar rats. The method in brief: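 Single oral dose of 500 mg/kg bw 14C-labelled test compound to male Wistar rats. One animal per time point was killed at 1, 2 and 3 h post-dose and blood was collected. Stomach, small intestine, caecum and colon contents were removed for total radioactivity. Metabolites were characterised by NMR and/or LC/MS.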

Data set [3] in a line: ADME of 14C‐3‐NOP following single or multiple oral administration. Format: in vivo, rat. Conditions: 500 mg/kg 14C‐3‐NOP, 1 h.
Data set [4] deals with testes and epididymides; Sertoli cells. Put plainly: Mechanistic toxicity studies. More on the design: species or system rats, dogs and non‐human primates.
The next data set is described as follows: ADME in a lactating goat. Format: in vivo.
Data set [5] is described as follows: Second goat experiment, pre‐dosed 5 days. Format: in vivo, lactating goat.
The nature of data set [6]: ADME in four lactating cows. Format: in vivo.
Data set [7] is described as follows: Feeding study 1 in beef cattle, NOPA in plasma. In kind it is in vivo. Particulars: bovine, oral, 284 mg/kg.
Data set [8] can be described thus: Tolerance study in dairy cows. Format: in vivo. Particulars: female, Holstein Friesian, cattle, liver, kidney, muscle, fat, oral.
The subject of data set [9] is Holstein Friesian dairy cows. The data set is described as follows: Tolerance study in dairy cows. Format: in vivo.
The test system of data set [10] is Salmonella Typhimurium strains TA1535, TA1537, TA98, TA100, and Escherichia coli strain WP2 uvrA. The data set is described as follows: Bacterial reverse mutation assay of NOPA. In kind it is cell-based. Particulars: strains TA1535 and TA100, presence and absence of S9 mix, up to 5,000 μg/plate. The method in brief: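 Plate-incorporation reverse mutation test on the metabolite in S. Typhimurium TA1535, TA1537, TA98 and TA100 and E. coli WP2 uvrA, with and without liver microsomal activation. Concentrations were 3, 10, 33, 100, 333, 1,000, 2,500 and 5,000 μg/plate. Each concentration and each control was plated in triplicate, and positive and negative controls were included.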

In data set [11] the test system is whole blood human lymphocytes. The data set is described as follows: In vitro micronucleus test of NOPA. Format: cell-based. Particulars: 229 to 1,321 μg/mL, with and without metabolic activation. The method in brief:
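GLP micronucleus test (OECD TG 487) on the metabolite (purity 98.4%) in human whole-blood lymphocytes. Three concentrations from 229 to 1,321 μg/mL (top about 10 mmol/L) were analysed. Treatments were a short exposure (4 + 20 h recovery) with and without metabolic activation, and a continuous treatment without activation. Micronuclei were scored.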

Data set [12] has as its system peripheral blood reticulocytes. The data set is described as follows: In vivo micronucleus assay of NOPA in peripheral blood reticulocytes. More on the design: species or system Fischer 344 Big Blue rats. Conditions: days 4 and 29. The method in brief: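 Fischer 344 Big Blue rats, six per sex per group, were given the metabolite by oral gavage once daily for 28 days at 10 mL/kg in phosphate-buffered saline, pH 7.4. Males received 0, 150, 300 or 600 mg/kg bw/day and females 0, 250, 500 or 1,000 mg/kg bw/day. Peripheral blood was sampled on days 4 and 29, and micronucleated reticulocytes were counted by flow cytometry. Kit positive-control samples were run; there was no concurrent positive group.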

The nature of data set [13]: 28‐day oral gavage study with toxicokinetic evaluation of NOPA. Format: in vivo, CByB6F1 Hybrid mice. Particulars: CByB6F1 Hybrid, mouse, plasma, oral, 700 mg/kg.
The next data set concerns CByB6F1 Hybrid mice. Described as above. Format: in vivo. Conditions: both sexes.
Data set [14] can be described thus: Consumer exposure calculation to NOPA.

“And” between values parts separate entries of the source, which are not always exact repeats. Equal entries are not always repeated.

As a reminder, the half-life is the time in which the quantity being followed falls by half.

As for `O=C(O)CCO` [3‐HPA, 3‐hydroxy‐propionic acid], in data set [1], the “Urinary metabolite, share of the dose administered” value turned out to be 7.2% and the “Urinary metabolite, share of the urine radioactivity” value is 47.5%. The “Urinary metabolite, share of the urine radioactivity” value in data set [2] was 58%. For the same compound, in [3], the Metabolite in epididymis was found to be 60 % TRR and the Metabolite in testes worked out at 84 % TRR. Moreover, the “Metabolite in the small intestine” value in data set [3] (females) was 46.5 % of TRR. Moreover, in [3] (males), the “Metabolite in the small intestine” value is 34.8 % of TRR. The Testicular/epididymal findings entry in data set [4] (10 days after sc administration) is “absence of any testicular/epididymal abnormality”.
Consider `O=C(O)CCO[N+](=O)[O-]` [NOPA, 3‐nitrooxypropionic acid], for which the “Urinary metabolite, share of the urine radioactivity” value in data set [2] worked out at 20%. Moreover, the results for the “Nitrate esters in milk, not detectable (LOD)” value in “ADME in a lactating goat” (milk collected 0–8 h post‐dose) and in the data set “ADME in a lactating goat” (milk collected 8–24 h post‐dose) were below 0.82 mg 3‐NOP‐equivalent/kg and below 0.43 mg 3‐NOP‐equivalent/kg, respectively. The “Nitrate esters in the aqueous phase of plasma, not detectable (LOD)” value in data set [5] (LOD ≤ 0.07) is below 0.07 mg/kg. Also, the “Nitrate esters in the aqueous milk fraction, not detectable (LOD)” value in [5] (LOD ≤ 0.21) is on record as below 0.21 mg/kg. Further, the “Amount in urine, not detected above the LOQ” value in data set [6] (any urine sample) is ≤ 0.1 % of the dose. For the same compound, the “3‐NOP and NOPA in total excreta, worst‐case scenario” value in data set [6] (dairy cows) is listed as at most 0.2%. In addition, in data set [6] (in vivo), the “Residue in milk, not found above the LOQ” value is below 8 μg 3‐NOP‐equivalents/kg. Further, the “Residue in tissues, not found above the LOQ” value in [6] (in vivo) is recorded as below 21 μg 3‐NOP‐equivalents/kg. In [7], this compound had a concentration at 180 min of 22.3 to 207 ng/mL. This compound also gave a concentration at 57 day in data set [8] below 5 ng/g. In addition, the “NOPA in milk, median of samples above 1 μg/kg” value was found to be 1.74 µg/kg in [9] (80 mg 3‐NOP/kg feed DM) and 1.52 µg/kg in data set [9] (100 mg 3‐NOP/kg feed DM, 7 cows). Further, the “Gene mutations in bacteria” value in data set [10] is listed as “induced gene mutations by base pair substitutions”. In addition, in [11], the Frequency of micronuclei entry is “No significant increase in the frequency of micronuclei”. Further, the “Incidence of MN‐RETs” value in data set [12] was “No significant increases in the incidence of MN‐RETs”. Also, the half-life lay within 42 to 72 min in [13] (female) and 30 to 84 min in data set [13] (male). The “Time of rapid increase of NOPA plasma concentration” value in the data set with CByB6F1 Hybrid mice is below 1 h. In data set [4] (ex vivo/in vitro cultures of seminiferous tubuli), the “Susceptibility of Sertoli cells from dogs” value is recorded as “not susceptible”. The “Consumer exposure, maximum HRP” value is 0.2260 μg/kg bw per day in data set [14] (Adolescents); 0.1293 μg/kg bw per day in data set [14] (Adults); 0.1162 μg/kg bw per day in data set [14] (Elderly); 0.4542 μg/kg bw per day in [14] (Infants); 0.6 μg/kg bw per day and 0.5952 μg/kg bw per day in data set [14] (Other children); 0.4674 μg/kg bw per day in data set [14] (Toddlers). Moreover, the “Consumer exposure, maximum HRP” value in data set [14] (Very elderly) was 0.1266 μg/kg bw per day. For the same compound, in [14] (other children, ADI 1 mg/kg bw per day), the “Maximum HRP as share of the established ADI” value was 0.06%.
For `O=C(O)C1OC(OCCCO[N+](=O)[O-])C(O)C(O)C1O` (stereo not shown) [glucuronide of 3‐NOP], in data set [2], the “Urinary metabolite, share of the urine radioactivity” value was 11%.
